m5-HT2A agonist: activates the mouse 5-HT2A serotonin receptor; P35363; CHO-K1 mHTR2A beta-arrestin complementation, luminescence; percent of 30 µM serotonin response; activation, % at 7.6 µM; 360,000 compounds, 0.66% hits; AID 624169;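 active = activation above a run cutoff, the mean activation of all tested compounds plus 3 SD, cut at about 14% in these data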;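 note: 0% = plate median of compound wells and 100% = 30 µM serotonin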
MC4R ag barr: activates human MC4R beta-arrestin recruitment | U2OS MC4R beta-arrestin complementation, luminescence; percent of melanotan II response, DMSO zero | activation, % at 8.9 µM | 360,000 compounds, 0.98% hits;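 active = activation above a per-plate cutoff, the mean activation of sample wells on that plate plus 3 SD, cut at about 8% in these data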
Target sequence (P32245 whole entry, looked up): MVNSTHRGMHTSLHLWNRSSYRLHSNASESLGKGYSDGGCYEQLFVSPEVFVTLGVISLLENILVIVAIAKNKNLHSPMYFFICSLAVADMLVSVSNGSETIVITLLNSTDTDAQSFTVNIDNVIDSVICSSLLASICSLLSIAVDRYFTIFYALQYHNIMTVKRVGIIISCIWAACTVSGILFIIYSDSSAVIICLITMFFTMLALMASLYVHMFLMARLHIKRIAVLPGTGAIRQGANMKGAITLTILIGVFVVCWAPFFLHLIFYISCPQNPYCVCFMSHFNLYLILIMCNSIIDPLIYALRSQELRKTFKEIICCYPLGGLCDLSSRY
Beta2AR agonist: activates human beta-2 adrenergic receptor causing internalization. P07550. Am2.2-beta2AR cells, FAP receptor internalization, flow cytometry. response, % (concentration not given with the values). 340,000 compounds, 0.43% hits;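 active = response above a set limit, near 3 SD of response in nonfluorescent compounds, cut at about 42% in these data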
MC4R antag cAMP: antagonists of human melanocortin 4 receptor (MC4R). P32245. MC4R-expressing cells, MTII-stimulated cAMP, LANCE TR-FRET. inhibition, % at 6.5 µM. 360,000 compounds, 0.48% hits. AID 540295;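 active = inhibition above its plate's cutoff, the mean of tested wells on that plate plus 3 SD, cut at about 29% in these data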;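 note: 0% = Melanotan II alone and 100% = Melanotan II plus saturating MCL0020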
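System: U2OS-MC4R stable cell line; Technique: Eu-cAMP/anti-cAMP TR-FRET, emission 671 nm; Repeats: single well per compound; Also added: Melanotan II; Dosing: one concentration, 6.5 µM nominal; Schedule: 30-min compound, 1-h challenge, 1-h detection, room temperature.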
TAAR1 agonist: human TAAR1 agonism; Q96RJ0; CHO RD-HGA16 TAAR1, Fluo-8 calcium fluorescence; vehicle wells 0%, saturating PEA agonist 100%; activation, % at 3 µM; 360,000 compounds, 0.99% hits;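 active = activation above the mean activation of all test compounds in the run plus 3 SD, cut at about 38% in these data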
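Repeats: no replicates (n 1) | Material: CHO-derived RD-HGA16 cells with stable Gα16 and human TAAR1 | Technique: Kinetic Fluo-8 calcium fluorescence | Schedule: 17-24 h seeding, 75 min 37 °C dye, 30 min RT | Evaluation: % activation from peak over basal fluorescence ratio, DMSO-to-PEA scaled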
TAAR1 antagonist: human TAAR1 antagonism. Q96RJ0. CHO RD-HGA16 TAAR1, Fluo-8 calcium fluorescence, antagonist. inhibition, % at 3 µM. 360,000 compounds, 1.5% hits. AID 624466;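 active = inhibition above a per-plate cutoff, the mean inhibition of test compounds on that plate plus 3 SD, cut at about 49% in these data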;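 note: 0% = DMSO plus EC80 beta-PEA response and 100% = DMSO alone without agonist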
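Assay system: RD-HGA16 CHO cells with stable hTAAR1 and Gα16 / Reagent: EC80 β-phenethylamine stimulus / Doses: 3 µM, single point / Timing: dye loading 75 min at 37 °C, then 30 min room temperature / Measured by: Fluo-8 intracellular calcium dye fluorescence, real-time kinetic reads / Controls: vehicle wells and EC80 agonist wells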
B2AR ag CP1: agonists of human beta-2 adrenergic receptor; Am2.2-beta2AR cells, FAP surface receptor, flow cytometry; stronger effect = lower value; 1,100 compounds, 25% hits; percent response (surface receptor), % at 10 µM; AID 540358; shares compounds with Beta2AR agonist;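 active = surface receptor percent response at or below 58%, roughly 3 SD from nonfluorescent compounds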
B2AR FAP counter: flagged in Am2.2 fluorescence counterscreen for beta-2AR agonists | calls only at 10 µM | AID 588765 | 1,100 tested, under 10 active | Am2.2 cells, FAP fluorogen flow cytometry; stronger effect = lower value | shares compounds with Beta2AR agonist;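 active = percent response below a set limit in fluorescence channel 1 and below 50% in channel 8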
* = called active by the depositor; i = inactive; · = no result given. The list is not random: actives were taken first. Their share in the collection is about 4.3%.

SMILES	m5-HT2A agonist	MC4R ag barr	Beta2AR agonist	MC4R antag cAMP	TAAR1 agonist	TAAR1 antagonist	B2AR ag CP1	B2AR FAP counter
O=C(c1ccc([N+](=O)[O-])s1)N1CCN(c2ccc(C(F)(F)F)cn2)CC1	3	2	84*	1	-4	-1	109	i
COc1ccc(CCNC(=S)NC(=O)c2cc(OC)c(OC)c(OC)c2)cc1OC	-2	0	-7	19	18	2	·	·
COc1cccc(NC(=O)c2ccccc2N2C(=O)C3C4C=CC(C4)C3C2=O)c1 (configuration not stated)	2	-2	-2	3	1	-25	·	·
CCCc1cc(=O)oc2c(C)c(OCC(=O)NC3CCN(Cc4ccccc4)CC3)ccc12	-4	-1	-10	-1	1	-8	·	·
O=C(CCNC(=O)C1CCN(S(=O)(=O)c2ccccc2)CC1)Nc1ccccc1	-4	-1	48*	23	10	-12	107	i
COc1ccc(CCNC(=O)C(=O)NCC2OCCN2C(=O)c2ccc(Cl)cc2)cc1OC (configuration not stated)	3	-3	-2	4	2	-4	·	·
NC(=O)c1c(N)[nH]c(C(=O)c2ccccc2)c1-c1ccccc1Cl	·	·	·	·	9	19	·	·
COc1ccc(Cl)cc1C(=O)Nc1cccc(-c2ccc3nncn3n2)c1	3	1	77*	9	6	-7	88	i
COc1ccccc1Nc1cc(C(=O)NCc2cccnc2)c2ccccc2n1	-3	-2	1	1	12	36	·	·
Cc1cccc(CN2CCC(Oc3ccc(C(=O)N4CCCCC4)cc3)CC2)c1	-12	-2	12	12	2	3	86	i
CC(N)C(=O)NC(C(=O)N1CCCC1C(=O)NC(c1ccccc1)c1ccccc1)C(C)C (configuration not stated)	2	-1	2	-2	4	-5	·	·
CCN(CC)c1ccc([C@H]2[C@@H]3CCCC[C@]3(O)CCN2CC(=O)NCc2ccco2)cc1	-3	2	23	-7	0	11	126	i
Cc1ccc(Nc2nc(-c3c(C)nc4ccccn34)cs2)cc1	-3	-2	43*	-19	8	36	88	i
COc1ccc(S(=O)(=O)N(C)c2ccc(C(=O)Nc3c(C)n(C)n(-c4ccccc4)c3=O)cc2)cc1	2	-2	-10	5	0	-10	·	·
CC(C)C[C@@H]1COc2cc(N3CCOCC3)ccc2S(=O)(=O)N1	·	·	·	·	0	20	·	·
CC1(C)Cc2c(c(N3CCCC3)nc3sc4c(N5CCN(CCO)CC5)ncnc4c23)CO1	-5	-1	71*	7	3	10	46*	i
C=CCCC1CN(Cc2ccc(OC)cc2)S(=O)(=O)c2c(cccc2N2CCCC2)O1 (configuration not stated)	·	·	·	·	-1	-72	·	·
CC1CCC(NC(=O)CCCn2sc3ccccc3c2=O)CC1 (configuration not stated)	-1	-1	-2	17	0	-11	·	·
CC(C)N1C(=O)/C(=C/c2nc3ccccc3c(=O)n2-c2ccccc2)c2ccccc21	10	-1	47*	9	6	25	82	i
Cc1ccc(NC(=O)CN2C(=O)/C(=C3\SC(=S)N(C4CCS(=O)(=O)C4)C3=O)c3ccccc32)cc1 (configuration not stated)	0	0	49*	3	0	7	83	i
Cc1cc(Br)cn2c(Cc3ccccc3)c(-c3ccc(F)cc3)nc12	-1	·	·	·	-1	4	·	·
CCOC(=O)C1CCN(S(=O)(=O)c2ccc3c(c2)N(C(C)=O)CC(C)S3)CC1 (configuration not stated)	-2	-1	50*	14	3	-1	78	i
Cc1cc(NC(=O)CN2C(=O)N(C)C3(CCCCC3)C2=O)ccc1Br	1	1	0	-1	3	19	·	·
CC(/C=N/NC(=O)c1cccnc1)=C\c1ccccc1	0	-2	0	-6	8	11	·	·
COCCN(C(=O)Cc1cccs1)C(C(=O)NCc1ccc(OC)cc1)c1ccc(C)cc1 (configuration not stated)	-2	0	-10	11	14	28	·	·
SMILES	m5-HT2A agonist	MC4R ag barr	Beta2AR agonist	MC4R antag cAMP	TAAR1 agonist	TAAR1 antagonist	B2AR ag CP1	B2AR FAP counter
O=C(N/N=C/c1ccc2cccnc2c1)c1nc2ccccc2c(=O)[nH]1	-2	-1	-19	25	0	7	·	·
COC(=O)[C@]12CCCCC=C1N(Cc1ccc(Cl)cc1Cl)C(=O)[C@H](CC(=O)NCCC(C)C)C2	2	·	·	·	1	46	·	·
O=C(O)CNS(=O)(=O)c1ccc2c3c(cccc13)C(=O)N2	-2	0	9	0	2	4	·	·
CCn1nc(NS(=O)(=O)c2ccc(F)cc2)c2cc3cccc(C)c3nc21	4	-1	7	13	-3	-19	114	i
Cc1ccc([N+](=O)[O-])cc1N=Nc1c(-c2ccc([N+](=O)[O-])cc2)[nH]n(C(N)=S)c1=O	1	-2	20	9	·	·	101	i
COc1ccc(C(=O)NCc2c(C)nn(Cc3ccccc3)c2C)cc1S(=O)(=O)N1CCOCC1	8	1	0	-2	-2	-16	·	·
CC(=O)Nc1ccc(S(=O)(=O)N(C)CC(=O)N2CCN(C(=O)c3ccco3)CC2)cc1	0	0	0	3	1	1	·	·
COC1C(O)CCC2(CO2)C1C1(C)OC1CC=C(C)C (configuration not stated)	·	·	·	·	1	-33	·	·
Cc1ccc(NC(=O)c2ccc3c(c2)C(=O)N(CC2CCCO2)C3=O)cc1C (configuration not stated)	0	-1	7	-4	7	24	113	i
CC(C)C[C@H]1CN([C@@H](Cc2ccccc2)CN2CCC[C@H]2CN2C(=O)C(=O)NC[C@@H]2Cc2ccc(O)cc2)C(=O)C(=O)N1CC1CCCCC1	1	·	·	·	0	2	·	·
Cc1ccc(S(=O)(=O)c2ccc([N+](=O)[O-])cn2)cc1	-11	-3	65*	17	2	14	73	i
CC1=NN(c2ccccc2)C(=O)C1=Cc1ccccc1	7	-1	·	5	14	2	·	·
O=C(Nc1ccc(F)cc1)c1ccc(CSc2ccccc2)o1	-3	-1	-6	-1	6	13	·	·
